Test results taken from paper PMC7004521 (Cancer Science, 2019).
“Also recorded” adds a separate entry of the source. Where two headings read alike, the source gives them in different places.

Tests used:
[1] = tested on: MET‐dysregulated advanced solid tumors; test: Best overall response according to investigator; format: in vivo, human
Outline: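 Patients with MET-dysregulated advanced solid tumours took oral twice-daily doses in 28-day cycles: 100–600 mg capsules or 400 mg tablets in escalation, and 600 mg capsules or 400 mg tablets in expansion. Tumours were assessed by CT, or by contrast MRI for GBM or when CT was contraindicated. Response was judged by the investigator per RECIST v1.0 (the ORR endpoint is defined per v1.1), or MacDonald criteria for GBM.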

[2] = Dose-limiting toxicities, MTD and RP2D determination; format: in vivo, human
[3] = End of treatment / discontinuation reasons; format: in vivo, human; settings: dose‐expansion part, six of 38 patients
advanced solid tumors = settings: Japanese patients with advanced solid tumors; cited from earlier work
Plasma pharmacokinetics = format: in vivo, human
Outline: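 Capsules (100–600 mg bid) or tablets (400 mg bid) were given orally. In escalation, plasma was drawn pre-dose and at 0.5, 1, 2, 4, 6 and 8 h on cycle 1 days 1 and 15, plus pre-dose on C1D2, C1D16, C2D1 and C3D1. In expansion, non-NSCLC patients had the C1D15 profile plus pre-dose samples. Analysis was validated LC-MS/MS (LLOQ 1 ng/mL) with noncompartmental parameters.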

MET [4] = settings: cellular assays; cited from earlier work
c‐MET phosphorylation = settings: read-out: EC90 (90% inhibition of c‐MET phosphorylation); total concentration; c‐MET‐dependent mouse tumor models; cited from earlier work
MET [5] = settings: biochemical assays; cited from earlier work
p‐MET = p‐MET immunohistochemistry in paired tumor biopsies; format: in vivo, human; settings: 450 mg bid capsule, cycle 1 day 15, one advanced CRC patient
MET‐dependent tumors = settings: tolerable doses; animal models incl. NSCLC, HCC, GBM; cited from earlier work
[6] = dose‐expansion cohorts, N = 18 evaluable
[7] = escalation 400 mg bid tablet n=5
[8] = expansion RP2D gastric cancer n=9
[9] = expansion RP2D other indications n=18

CNC(=O)c1ccc(-c2cnc3ncc(Cc4ccc5ncccc5c4)n3n2)cc1F [capmatinib]
Best overall response: Complete response ([1]; all escalations N=38): 0 n (%) | Best overall response: Partial response ([1]; all escalations N=38): 0 n (%) | Best overall response: Progressive disease ([1]; all escalations N=38): 25 (66) n (%) | Best overall response: Unknown ([1]; all escalations N=38): 3 (5) n (%) | Best overall response: Complete response ([1]; all expansions RP2D N=38): 0 n (%) | Best overall response: Partial response ([1]; all expansions RP2D N=38): 0 n (%) | tumor shrinkage ([1]; dose escalation, 450 mg bid capsule, colon cancer and HCC): tumor shrinkage was observed in two patients; also recorded: tumor shrinkage was observed for two patients | patients with best percentage change from baseline in sum of tumor diameters <0 [1, 6]: 7 n | patients with best percentage change from baseline in sum of tumor diameters >0 [1, 6]: 11 n | Best overall response: Complete response ([1]; escalation 100 mg bid n=4): 0 n (%) | Best overall response: Partial response ([1]; escalation 100 mg bid n=4): 0 n (%) | Best overall response: Progressive disease ([1]; escalation 100 mg bid n=4): 2 (50) n (%) | Best overall response: Stable disease ([1]; escalation 100 mg bid n=4): 2 (50) n (%) | Best overall response: Unknown ([1]; escalation 100 mg bid n=4): 0 n (%) | Best overall response: Complete response ([1]; escalation 200 mg bid n=5): 0 n (%) | Best overall response: Partial response ([1]; escalation 200 mg bid n=5): 0 n (%) | Best overall response: Progressive disease ([1]; escalation 200 mg bid n=5): 4 (80) n (%) | Best overall response: Stable disease ([1]; escalation 200 mg bid n=5): 1 (20) n (%) | Best overall response: Unknown ([1]; escalation 200 mg bid n=5): 0 n (%) | Best overall response: Complete response ([1]; escalation 250 mg bid n=4): 0 n (%) | Best overall response: Partial response ([1]; escalation 250 mg bid n=4): 0 n (%) | Best overall response: Stable disease ([1]; escalation 250 mg bid n=4): 1 (25) n (%) | Best overall response: Unknown ([1]; escalation 250 mg bid n=4): 1 (25) n (%) | Best overall response: Complete response ([1]; escalation 350 mg bid n=3): 0 n (%) | Best overall response: Partial response ([1]; escalation 350 mg bid n=3): 0 n (%) | Best overall response: Progressive disease ([1]; escalation 350 mg bid n=3): 2 (67) n (%) | Best overall response: Stable disease ([1]; escalation 350 mg bid n=3): 1 (33) n (%) | Best overall response: Unknown ([1]; escalation 350 mg bid n=3): 0 n (%) | Best overall response: Complete response [1, 7]: 0 n (%) | Best overall response: Partial response [1, 7]: 0 n (%) | Best overall response: Progressive disease [1, 7]: 3 (60) n (%) | Best overall response: Stable disease [1, 7]: 2 (40) n (%) | Best overall response: Unknown [1, 7]: 0 n (%) | Best overall response: Complete response ([1]; escalation 450 mg bid n=9): 0 n (%) | Best overall response: Partial response ([1]; escalation 450 mg bid n=9): 0 n (%) | Best overall response: Progressive disease ([1]; escalation 450 mg bid n=9): 6 (67) n (%) | Best overall response: Stable disease ([1]; escalation 450 mg bid n=9): 2 (22) n (%) | Best overall response: Unknown ([1]; escalation 450 mg bid n=9): 1 (11) n (%) | Best overall response: Complete response ([1]; escalation 600 mg bid n=8): 0 n (%) | Best overall response: Partial response ([1]; escalation 600 mg bid n=8): 0 n (%) | Best overall response: Progressive disease ([1]; escalation 600 mg bid n=8): 6 (75) n (%) | Best overall response: Stable disease ([1]; escalation 600 mg bid n=8): 1 (13) n (%) | Best overall response: Unknown ([1]; escalation 600 mg bid n=8): 1 (13) n (%) | Best overall response: Complete response ([1]; expansion RP2D HCC n=11): 0 n (%) | Best overall response: Partial response ([1]; expansion RP2D HCC n=11): 0 n (%) | Best overall response: Progressive disease ([1]; expansion RP2D HCC n=11): 1 (9.1) n (%) | Best overall response: Stable disease ([1]; expansion RP2D HCC n=11): 5 (46) n (%) | Best overall response: Unknown ([1]; expansion RP2D HCC n=11): 5 (46) n (%) | Best overall response: Complete response [1, 8]: 0 n (%) | Best overall response: Partial response [1, 8]: 0 n (%) | Best overall response: Progressive disease [1, 8]: 3 (33) n (%) | Best overall response: Stable disease [1, 8]: 2 (22) n (%) | Best overall response: Unknown [1, 8]: 4 (44) n (%) | Best overall response: Complete response [1, 9]: 0 n (%) | Best overall response: Partial response [1, 9]: 0 n (%) | Best overall response: Progressive disease [1, 9]: 9 (50) n (%) | Best overall response: Stable disease [1, 9]: 5 (28) n (%) | Best overall response: Unknown [1, 9]: 4 (22) n (%) | stable disease ([1]; expansion, other advanced solid tumor types, five of 18 patients): 28% | tumor reduction in patients with GCN ≥6 ([1]; expansion, two other solid tumor patients): substantial tumor reduction | posterior probability of excessive toxicity (BLRM) ([2]; 600 mg bid dose level, dose‐escalation phase): 20.1% | MTD ([2]; up to 600 mg bid capsules): not reached | patients discontinued as a result of AE [3]: 16% | best overall response stable disease (advanced solid tumors): 18.2% | drug accumulation following multiple doses (Plasma pharmacokinetics; 400 mg bid tablets): Limited drug accumulation | Racc (accumulation ratio), Mean (SD) (Plasma pharmacokinetics; Cycle 1 Day 15, 100 mg bid n=3): 1.54 (0.786) | Racc (accumulation ratio), Mean (SD) (Plasma pharmacokinetics; Cycle 1 Day 15, 200 mg bid n=5): 1.36 (0.869) | Racc (accumulation ratio), Mean (SD) (Plasma pharmacokinetics; Cycle 1 Day 15, 250 mg bid n=3): 1.08 (0.443) | Racc (accumulation ratio), Mean (SD) (Plasma pharmacokinetics; Cycle 1 Day 15, 350 mg bid n=3): 1.38 (0.614) | Racc (accumulation ratio), Mean (SD) (Plasma pharmacokinetics; Cycle 1 Day 15, 400 mg bid tablet n=5): 1.09 (0.408) | Racc (accumulation ratio), Mean (SD) (Plasma pharmacokinetics; Cycle 1 Day 15, 450 mg bid n=5): 2.36 (1.75) | Racc (accumulation ratio), Mean (SD) (Plasma pharmacokinetics; Cycle 1 Day 15, 600 mg bid n=15): 2.07 (0.848) | drug accumulation ratio following multiple doses (Plasma pharmacokinetics; capsules): one‐ to twofold | drug accumulation following multiple doses (Plasma pharmacokinetics; capsules 450 and 600 mg bid): ca. twofold | dose proportionality of steady‐state AUCtau and Cmax (Plasma pharmacokinetics; capsules, 100 to 600 mg bid): generally dose proportional | mean exposure, tablet 400 mg bid versus capsules 600 mg bid (Plasma pharmacokinetics; steady state): comparable mean exposure | Cmax, Mean (SD) (Plasma pharmacokinetics; steady state, Cycle 1 Day 15, 200 mg bid n=5): 2500 (856) ng/mL | Tmax, Median (Plasma pharmacokinetics; steady state, Cycle 1 Day 15, 250 mg bid n=3): 1.00 h | Tmax, Median (Plasma pharmacokinetics; steady state, Cycle 1 Day 15, 400 mg bid tablet n=8): 2.02 h | IC50 (MET [4]): ~1 nM | EC90 (c‐MET phosphorylation): ~71 nM | IC50 (MET [5]): 0.13 nM | p‐MET H‐score (IHC) on treatment (p‐MET): 2 | effect on MET‐dependent tumors (MET‐dependent tumors): regression of MET‐dependent tumors
